Measured values from ChEMBL document CHEMBL4396918, “Identification of a potent small-molecule inhibitor of bacterial DNA repair that potentiates quinolone antibiotic activity in methicillin-resistant Staphylococcus aureus” (Bioorg Med Chem, 2019).
The source made the active and inactive calls. The rule behind the calls is not given here.

Assays:
Staphylococcus aureus [1] = assay: Potentiation of ciprofloxacin-induced antibacterial activity against methicillin resistant Staphylococcus aureus USA300 JE2 assessed as fold reduction in ciprofloxacin EC50 incubated for 18 hrs in presence of 0.5 times MIC ciprofloxacin by broth microdilution method relative to ciprofloxacin; format: functional
[2] = system: Staphylococcus aureus subsp. aureus USA300; conditions: JE2, 66 uM
Escherichia coli = assay: Inhibition of Escherichia coli DNA topoisomerase IV using supercoiled pQE80L as substrate at 12.5 uM incubated for 30 mins by ethidium bromide staining-based agarose gel electrophoresis method
[3] = system: Staphylococcus aureus subsp. aureus USA300; assay: Inhibition of AddAB in Staphylococcus aureus USA300 JE2 transformed with pCN34 PrecA-gfp reporter plasmid assessed as decrease in cell number at 66 uM measured at 15 mins interval for 17 hrs by GFP reporter gene assay
In short: (§1)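 S. aureus JE2 carrying a recA-promoter GFP reporter. […] Cell number was read as OD600 and SOS activation as GFP fluorescence, then normalized as fluorescence per cell. Mean ± SEM, n = 3 biological replicates.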

[4] = Ratio of EC50 for antibacterial activity against Escherichia coli K-12 BW25113 to EC50 for Staphylococcus aureus SH1000; format: functional
[5] = molecular target: T1, DNA gyrase (Escherichia coli) (UniProt P0AES6+P0AES4); assay: Inhibition of Escherichia coli DNA gyrase (A2B2 tetramer) at 12.5 uM using relaxed pBR322 as substrate preincubated for 30 mins followed by enzyme addition by SYBR staining-based agarose gel electrophoresis method; format: protein-complex assay
In short: (§2)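 Supercoiling of relaxed pBR322 by DNA gyrase, with products (relaxed, […], supercoiled) resolved by agarose gel electrophoresis. Supercoiled fraction quantified by densitometry. Mean ± SEM of 3 technical replicates.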

Staphylococcus aureus [6] = assay: Synergistic antibacterial activity against Staphylococcus aureus USA300 JE2 assessed as ciprofloxacin dose reduction index at 100 uM at 1:2 test compound to ciprofloxacin measured every 30 mins for 17 hrs; format: functional
In short: (§3)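 OD600 recorded over 17 h at 37 °C. Exponential-phase growth rate used for dose–response EC50 fitting. Combination index and dose-reduction index calculated by the Chou–Talalay method versus fraction affected.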

[7] = molecular target: T1, DNA gyrase (Escherichia coli); assay: Inhibition of Escherichia coli DNA gyrase (A2B2 tetramer) assessed as Fraction supercoiled at 12.5 uM using relaxed pBR322 as substrate preincubated for 30 mins followed by enzyme addition by SYBR staining-based agarose gel electrophoresis method; format: protein-complex assay; in short: as §2
Staphylococcus aureus [8] = assay: Synergistic antibacterial activity against Staphylococcus aureus USA300 JE2 assessed as dose reduction index at 100 uM at 1:2 test compound to ciprofloxacin measured every 30 mins for 17 hrs; format: functional; in short: as §3
[9] = system: Staphylococcus aureus subsp. aureus USA300; assay: Inhibition of AddAB in Staphylococcus aureus USA300 JE2 transformed with pCN34 PrecA-gfp reporter plasmid assessed as inhibition of SOS response by measuring reduction in green fluorescence per cell at 66 uM measured at 15 mins interval for 17 hrs by GFP reporter gene assay; in short: as §1
Staphylococcus aureus [10] = assay: Synergistic antibacterial activity against Staphylococcus aureus USA300 JE2 assessed as ciprofloxacin dose reduction index at 100 uM at 1:1 test compound to ciprofloxacin measured every 30 mins for 17 hrs; format: functional; in short: as §3
[11] = Inhibition of N-terminal his6-tagged AddB (unknown origin) expressed in Escherichia coli BL21 cells transformed with pET28 plasmid by Western blot based pull down assay
In short: (§4)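 Pulldown from E. coli SoluBL21 expressing StrepII-tagged AddA and His6-tagged AddB from pET28b+, induced overnight at 16 °C. Lysates were obtained by sonication and incubated with compound-functionalized Sepharose or DMSO-treated, Tris-quenched control beads. Beads were washed three times in lysis buffer and eluted in SDS-PAGE sample buffer. Western blots used anti-His6 and anti-StrepII detection.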

[12] = Inhibition of N-terminal strep2-tagged AddA (unknown origin) expressed in Escherichia coli BL21 cells transformed with pET28 plasmid by Western blot based pull down assay; in short: as §4
Staphylococcus aureus [13] = assay: Synergistic antibacterial activity against Staphylococcus aureus USA300 JE2 assessed as dose reduction index at 100 uM at 1:1 test compound to ciprofloxacin measured every 30 mins for 17 hrs; format: functional; in short: as §3

Row | SMILES | fold change (FC) (Staphylococcus aureus [1]) | Ratio EC50 [4] | other results
1 | O=C(O)c1cn(C2CC2)c2cc(N3CCN(C(=S)Nc4cc(C(F)(F)F)cc(C(F)(F)F)c4)CC3)c(F)cc2c1=O | >4 | – | –
2 | O=C(O)c1cn(C2CC2)c2cc(N3CCNCC3)c(F)cc2c1=O | – | – | inhibition [2]: Active; inhibition (Escherichia coli): Active; inhibition [3]: Active
3 | CCn1cc(C(=O)O)c(=O)c2cnc(N3CCN(C(=S)Nc4cccc(Cl)c4)CC3)nc21 | >4 | >10 | inhibition [5]: inactive; Activity_index (Staphylococcus aureus [6]): 2.2; Ratio [7]: 1.1; Activity_index (Staphylococcus aureus [8]): 2
4 | CCn1cc(C(=O)O)c(=O)c2cnc(N3CCN(C(=S)Nc4ccc(C(F)(F)F)cc4)CC3)nc21 | >4 | >10 | –
5 | CCn1cc(C(=O)O)c(=O)c2cnc(N3CCN(C(=S)Nc4cc(Cl)cc(Cl)c4)CC3)nc21 | >4 | >50 | –
6 | O=C(O)c1cn(C2CC2)c2cc(N3CCN(C(=S)Nc4cccc(F)c4)CC3)c(F)cc2c1=O | >3 | 2 - 5 | –
7 | CCn1cc(C(=O)O)c(=O)c2cnc(N3CCN(C(=S)Nc4cc(C(F)(F)F)cc(C(F)(F)F)c4)CC3)nc21 | >4 | >10 | –
8 | O=C(O)c1cn(C2CC2)c2cc(N3CCN(C(=S)Nc4ccc(C(F)(F)F)cc4)CC3)c(F)cc2c1=O | >3 | 2 - 5 | inhibition (Escherichia coli): inactive; inhibition [9]: Active; inhibition [5]: inactive; Activity_index (Staphylococcus aureus [10]): 2.9; inhibition [11]: Active; inhibition [3]: Active; inhibition [12]: Active; Ratio [7]: 1.2
9 | CCn1cc(C(=O)O)c(=O)c2cnc(N3CCN(C(=S)Nc4cccc(C(F)(F)F)c4)CC3)nc21 | >4 | >10 | inhibition (Escherichia coli): inactive; inhibition [5]: inactive; Activity_index (Staphylococcus aureus [10]): 1.8; Ratio [7]: 1.1; Activity_index (Staphylococcus aureus [13]): 2.2
10 | CCn1cc(C(=O)O)c(=O)c2cnc(N3CCN(C(=S)Nc4cccc(F)c4)CC3)nc21 | >4 | >10 | –
11 | CCn1cc(C(=O)O)c(=O)c2cnc(N3CCN(C(=O)Nc4ccccc4)CC3)nc21 | >4 | – | inhibition (Escherichia coli): inactive; inhibition [5]: inactive; Ratio [7]: 1.1
12 | O=C(O)c1cn(C2CC2)c2cc(N3CCN(C(=S)Nc4cccc(Cl)c4)CC3)c(F)cc2c1=O | >3 | 2 - 5 | –
13 | O=C(O)c1cn(C2CC2)c2cc(N3CCN(C(=S)Nc4cccc(C(F)(F)F)c4)CC3)c(F)cc2c1=O | >3 | 2 - 5 | –
14 | O=C(O)c1cn(C2CC2)c2cc(N3CCN(C(=O)Nc4ccccc4)CC3)c(F)cc2c1=O | – | – | inhibition [11]: inactive; inhibition [12]: inactive
15 | O=C(O)c1cn(C2CC2)c2cc(N3CCN(C(=S)Nc4ccc([N+](=O)[O-])cc4)CC3)c(F)cc2c1=O | 20 | – | –
16 | O=C(O)c1cn(C2CC2)c2cc(N3CCN(C(=S)Nc4cc(Cl)cc(Cl)c4)CC3)c(F)cc2c1=O | >3 | 2 - 5 | –
17 | O=C(O)c1cn(C2CC2)c2cc(N3CCN(C(=S)Nc4cccc([N+](=O)[O-])c4)CC3)c(F)cc2c1=O | >4 | – | –
